Measurements taken from ChEMBL document CHEMBL4261600 (Eur J Med Chem, 2018).

Tests used:
MV4-11 = assay: Induction of apoptosis in human MV4-11 cells assessed as decrease in MCL-1 level after 2 hrs by immunoblotting analysis; type: functional, cell-based
[1] = MRT (0 to infinity) in Sprague-Dawley rat at 3 mg/kg, iv by LC-MS/MS analysis; type: ADME, organism-based; details: in vivo
[2] = MRT (0 to infinity) in beagle dog at 10 mg/kg, po by LC-MS/MS analysis; type: ADME, organism-based, Canis lupus familiaris; details: in vivo
[3] = target: BMP-2-inducible protein kinase (Homo sapiens) (UniProt Q9NSY1); assay: Binding affinity to wild-type human partial length BIKE (S34 to N329 residues) expressed in bacterial expression system assessed as remaining unbound target protein level at 1000 nM by Kinomescan method relative to control
In short: (§1)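 Profiled in a KINOMEscan binding panel with the inhibitor at a single concentration of 1 μM. Binding to each kinase was read out as percent of control, relative to a DMSO control. Strong binders were defined as those with a percent control value below 1.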

[4] = target: Tyrosine-protein kinase BTK (Homo sapiens) (UniProt Q06187); assay: Binding affinity to wild-type human full length BTK (M1 to S659 residues) expressed in mammalian expression system assessed as remaining unbound target protein level at 1000 nM by Kinomescan method relative to control
Tyrosine-protein kinase BTK (Homo sapiens), sequence (Q06187 whole entry, the tested form may be a part): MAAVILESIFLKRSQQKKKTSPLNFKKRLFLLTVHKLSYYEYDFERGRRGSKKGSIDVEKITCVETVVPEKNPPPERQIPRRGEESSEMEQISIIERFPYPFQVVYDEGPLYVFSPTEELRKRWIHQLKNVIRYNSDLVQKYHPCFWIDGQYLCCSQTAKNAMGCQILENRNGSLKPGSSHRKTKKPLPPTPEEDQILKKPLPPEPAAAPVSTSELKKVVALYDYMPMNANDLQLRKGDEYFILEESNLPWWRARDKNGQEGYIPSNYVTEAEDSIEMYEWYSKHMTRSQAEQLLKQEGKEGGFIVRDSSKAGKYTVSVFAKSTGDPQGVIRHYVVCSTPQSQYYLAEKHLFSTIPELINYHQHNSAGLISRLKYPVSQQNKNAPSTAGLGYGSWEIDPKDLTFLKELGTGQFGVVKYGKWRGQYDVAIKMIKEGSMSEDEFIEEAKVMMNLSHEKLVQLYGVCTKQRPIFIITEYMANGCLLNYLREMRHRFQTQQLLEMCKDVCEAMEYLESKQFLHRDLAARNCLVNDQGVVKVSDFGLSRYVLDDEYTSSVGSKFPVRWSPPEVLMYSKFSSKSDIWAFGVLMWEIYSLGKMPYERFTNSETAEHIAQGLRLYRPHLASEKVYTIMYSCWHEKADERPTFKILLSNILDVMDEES
In short: (§2)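 Single-point competition binding screen across a panel of 468 kinases and mutants, with the inhibitor at 1 μM. Binding is read out as percent of a DMSO control, and targets below 1 percent control were classed as strong binders.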

[5] = target: Calcium/calmodulin-dependent protein kinase type 1D (Homo sapiens) (UniProt Q8IU85); assay: Binding affinity to wild-type human partial length CAMK1D (M1 to K299 residues) expressed in bacterial expression system assessed as remaining unbound target protein level at 1000 nM by Kinomescan method relative to control; in short: as §1
[6] = target: Casein kinase II subunit alpha (Homo sapiens) (UniProt P68400); assay: Binding affinity to wild-type human full length CSNK2A1 (M1 to Q391 residues) expressed in mammalian expression system assessed as remaining unbound target protein level at 1000 nM by Kinomescan method relative to control
Casein kinase II subunit alpha (Homo sapiens), sequence (P68400 whole entry, looked up, the tested form may be a part): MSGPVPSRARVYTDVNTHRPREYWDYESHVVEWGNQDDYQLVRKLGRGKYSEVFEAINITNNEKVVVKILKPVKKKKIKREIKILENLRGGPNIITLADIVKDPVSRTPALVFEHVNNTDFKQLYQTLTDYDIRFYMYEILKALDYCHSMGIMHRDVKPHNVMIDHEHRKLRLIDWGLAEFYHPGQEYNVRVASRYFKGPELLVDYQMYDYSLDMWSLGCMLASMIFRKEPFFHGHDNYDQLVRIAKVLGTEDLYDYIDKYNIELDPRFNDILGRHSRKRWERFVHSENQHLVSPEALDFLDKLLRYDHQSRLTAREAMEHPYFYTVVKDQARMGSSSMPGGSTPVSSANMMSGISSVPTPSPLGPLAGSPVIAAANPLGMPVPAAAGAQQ
In short: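 KINOMEscan competitive binding profile at 1 μM inhibitor. Remaining target binding reported as percent of DMSO control.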

[7] = target: Dual specificity tyrosine-phosphorylation-regulated kinase 1B (Homo sapiens) (UniProt Q9Y463); assay: Binding affinity to wild-type human full length DYRK1B (M1 to S629 residues) expressed in bacterial expression system assessed as remaining unbound target protein level at 1000 nM by Kinomescan method relative to control
Dual specificity tyrosine-phosphorylation-regulated kinase 1B (Homo sapiens), sequence (Q9Y463 whole entry, looked up, the tested form may be a part): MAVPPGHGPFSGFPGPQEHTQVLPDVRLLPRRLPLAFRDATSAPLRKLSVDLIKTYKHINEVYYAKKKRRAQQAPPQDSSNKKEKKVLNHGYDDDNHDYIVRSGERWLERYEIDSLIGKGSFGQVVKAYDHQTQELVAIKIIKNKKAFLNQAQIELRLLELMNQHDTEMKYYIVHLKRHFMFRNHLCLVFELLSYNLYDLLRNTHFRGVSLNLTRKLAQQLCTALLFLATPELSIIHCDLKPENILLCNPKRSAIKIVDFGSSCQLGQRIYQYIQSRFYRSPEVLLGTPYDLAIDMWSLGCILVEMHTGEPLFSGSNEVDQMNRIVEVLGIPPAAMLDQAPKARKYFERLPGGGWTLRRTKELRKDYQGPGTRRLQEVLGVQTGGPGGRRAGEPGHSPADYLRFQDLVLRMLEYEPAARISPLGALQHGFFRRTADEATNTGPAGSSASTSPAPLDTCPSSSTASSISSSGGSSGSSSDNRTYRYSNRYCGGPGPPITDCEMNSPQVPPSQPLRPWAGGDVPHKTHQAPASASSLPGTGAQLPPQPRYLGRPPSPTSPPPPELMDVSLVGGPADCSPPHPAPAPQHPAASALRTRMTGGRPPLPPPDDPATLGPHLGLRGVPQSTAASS
In short: (§3)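 KINOMEscan competition binding profile across a panel of 468 kinases and mutants, with the inhibitor tested at a single concentration of 1 μM. Binding is reported as percent of control, meaning signal relative to a DMSO control.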

[8] = target: Receptor tyrosine-protein kinase erbB-2 (Homo sapiens) (UniProt P04626); assay: Binding affinity to wild-type human partial length ERBB2 (K646 to V1225 residues) expressed in mammalian expression system assessed as remaining unbound target protein level at 1000 nM by Kinomescan method relative to control
Receptor tyrosine-protein kinase erbB-2 (Homo sapiens), sequence (P04626 whole entry, the tested form may be a part): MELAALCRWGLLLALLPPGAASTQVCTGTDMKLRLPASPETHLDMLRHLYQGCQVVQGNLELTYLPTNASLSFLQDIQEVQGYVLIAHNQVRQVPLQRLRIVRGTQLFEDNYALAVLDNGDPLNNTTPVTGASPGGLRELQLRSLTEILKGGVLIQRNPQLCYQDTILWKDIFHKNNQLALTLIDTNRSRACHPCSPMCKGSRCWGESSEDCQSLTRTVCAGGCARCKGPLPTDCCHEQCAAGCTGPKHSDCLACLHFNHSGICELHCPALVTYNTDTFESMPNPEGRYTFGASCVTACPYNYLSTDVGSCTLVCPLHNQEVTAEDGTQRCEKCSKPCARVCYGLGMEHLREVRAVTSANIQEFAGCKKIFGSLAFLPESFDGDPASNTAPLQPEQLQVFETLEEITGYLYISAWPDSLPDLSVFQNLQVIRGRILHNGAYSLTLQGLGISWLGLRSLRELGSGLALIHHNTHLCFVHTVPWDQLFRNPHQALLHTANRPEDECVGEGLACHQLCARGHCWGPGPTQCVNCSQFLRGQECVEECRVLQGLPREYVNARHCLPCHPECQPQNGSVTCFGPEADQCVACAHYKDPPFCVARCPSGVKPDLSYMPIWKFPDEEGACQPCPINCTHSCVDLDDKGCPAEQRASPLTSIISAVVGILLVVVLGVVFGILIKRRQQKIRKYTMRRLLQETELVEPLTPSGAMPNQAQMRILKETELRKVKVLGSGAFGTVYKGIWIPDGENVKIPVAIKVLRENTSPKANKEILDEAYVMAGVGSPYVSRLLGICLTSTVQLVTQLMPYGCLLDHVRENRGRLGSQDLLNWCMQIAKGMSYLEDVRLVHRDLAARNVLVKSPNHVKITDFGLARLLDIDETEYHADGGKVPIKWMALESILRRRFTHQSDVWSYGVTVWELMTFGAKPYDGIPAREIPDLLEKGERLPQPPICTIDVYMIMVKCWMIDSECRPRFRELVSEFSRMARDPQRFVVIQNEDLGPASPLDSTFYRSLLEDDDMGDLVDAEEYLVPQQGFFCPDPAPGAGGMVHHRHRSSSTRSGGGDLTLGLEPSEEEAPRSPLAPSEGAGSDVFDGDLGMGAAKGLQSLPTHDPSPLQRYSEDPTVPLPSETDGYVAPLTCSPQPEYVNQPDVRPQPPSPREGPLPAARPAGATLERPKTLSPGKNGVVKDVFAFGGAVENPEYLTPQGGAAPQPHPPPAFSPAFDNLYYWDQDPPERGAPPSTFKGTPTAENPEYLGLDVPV

[9] = target: Vascular endothelial growth factor receptor 1 (Homo sapiens) (UniProt P17948); assay: Binding affinity to wild-type human partial length FLT1 (R781 to F1239 residues) expressed in bacterial expression system assessed as remaining unbound target protein level at 1000 nM by Kinomescan method relative to control
[10] = tested on: Receptor-type tyrosine-protein kinase FLT3 (Homo sapiens), P36888 [K663Q]; assay: Binding affinity to human partial length FLT3 K663Q mutant (V592 to Y969 residues) expressed in bacterial expression system assessed as remaining unbound target protein level at 1000 nM by Kinomescan method relative to control
In short: (§4)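 KINOMEscan competition-binding profiling across the panel of 468 kinases and mutants, with inhibitor tested at 1 μM. Binding is expressed as percent of control, with DMSO as the reference control.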

[11] = target: G protein-coupled receptor kinase 3 (Homo sapiens) (UniProt P35626); assay: Binding affinity to wild-type human full length GRK3 (M1 to L688 residues) expressed in mammalian expression system assessed as remaining unbound target protein level at 1000 nM by Kinomescan method relative to control; in short: as §3
[12] = target: Rhodopsin kinase GRK7 (Homo sapiens) (UniProt Q8WTQ7); assay: Binding affinity to wild-type human full length GRK7 (M1 to L553 residues) expressed in mammalian expression system assessed as remaining unbound target protein level at 1000 nM by Kinomescan method relative to control; in short: as §2
Rhodopsin kinase GRK7 (Homo sapiens), sequence (Q8WTQ7 whole entry, the tested form may be a part): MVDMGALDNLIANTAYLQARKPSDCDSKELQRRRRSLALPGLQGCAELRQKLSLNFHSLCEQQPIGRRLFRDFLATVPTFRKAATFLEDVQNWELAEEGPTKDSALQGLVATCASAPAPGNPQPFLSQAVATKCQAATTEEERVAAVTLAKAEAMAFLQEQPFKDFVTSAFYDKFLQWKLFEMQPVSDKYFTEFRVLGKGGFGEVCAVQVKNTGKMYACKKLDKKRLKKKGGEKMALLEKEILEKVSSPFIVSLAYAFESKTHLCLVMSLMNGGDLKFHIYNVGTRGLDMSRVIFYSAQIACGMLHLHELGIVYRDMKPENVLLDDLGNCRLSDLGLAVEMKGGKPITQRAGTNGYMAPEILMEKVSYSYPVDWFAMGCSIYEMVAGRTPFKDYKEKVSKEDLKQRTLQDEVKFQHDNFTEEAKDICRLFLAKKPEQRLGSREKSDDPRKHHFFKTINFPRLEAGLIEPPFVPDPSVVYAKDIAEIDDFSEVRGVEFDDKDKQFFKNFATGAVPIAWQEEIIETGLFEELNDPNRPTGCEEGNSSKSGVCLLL

[13] = target: Inhibitor of nuclear factor kappa-B kinase subunit beta (Homo sapiens) (UniProt O14920); assay: Binding affinity to wild-type human full length IKK-beta (M1 to S756 residues) expressed in mammalian expression system assessed as remaining unbound target protein level at 1000 nM by Kinomescan method relative to control; in short: as §2
[14] = tested on: Mast/stem cell growth factor receptor Kit (Homo sapiens), P10721 [A829P]; assay: Binding affinity to human partial length KIT A829P mutant (I571 to D952 residues) expressed in mammalian expression system assessed as remaining unbound target protein level at 1000 nM by Kinomescan method relative to control; in short: as §4
[15] = target: Phosphorylase b kinase gamma catalytic chain, liver/testis isoform (Homo sapiens) (UniProt P15735); assay: Binding affinity to wild-type human partial length PHKG2 (M1 to W300 residues) expressed in bacterial expression system assessed as remaining unbound target protein level at 1000 nM by Kinomescan method relative to control
Phosphorylase b kinase gamma catalytic chain, liver/testis isoform (Homo sapiens), sequence (P15735 whole entry, the tested form may be a part, canonical isoform): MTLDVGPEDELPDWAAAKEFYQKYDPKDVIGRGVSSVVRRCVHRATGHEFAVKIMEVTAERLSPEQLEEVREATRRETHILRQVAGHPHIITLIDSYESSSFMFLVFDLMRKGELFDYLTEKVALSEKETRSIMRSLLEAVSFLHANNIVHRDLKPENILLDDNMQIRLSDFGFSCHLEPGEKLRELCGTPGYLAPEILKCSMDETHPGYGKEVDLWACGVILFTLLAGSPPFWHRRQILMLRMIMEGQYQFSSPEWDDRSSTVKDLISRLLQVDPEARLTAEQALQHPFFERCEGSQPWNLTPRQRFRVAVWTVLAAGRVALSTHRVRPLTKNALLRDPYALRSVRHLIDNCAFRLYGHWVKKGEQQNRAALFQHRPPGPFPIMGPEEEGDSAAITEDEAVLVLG
In short: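 KINOMEscan binding panel of 468 kinases/mutants. Inhibitor was tested at a single concentration of 1 μM. Binding is reported as percent of control, defined relative to a DMSO control.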

[16] = tested on: Phosphatidylinositol 4,5-bisphosphate 3-kinase catalytic subunit alpha isoform (Homo sapiens), P42336 [C420R]; assay: Binding affinity to human partial length PIK3CA C420R mutant (R108 to N1068 residues) expressed in mammalian expression system assessed as remaining unbound target protein level at 1000 nM by Kinomescan method relative to control; in short: as §4
[17] = target: Serine/threonine-protein kinase PLK3 (Homo sapiens) (UniProt Q9H4B4); assay: Binding affinity to wild-type human partial length PLK3 (A42 to L334 residues) expressed in mammalian expression system assessed as remaining unbound target protein level at 1000 nM by Kinomescan method relative to control
[18] = target: Receptor-interacting serine/threonine-protein kinase 2 (Homo sapiens) (UniProt O43353); assay: Binding affinity to wild-type human partial length RIPK2 (M1 to K310 residues) expressed in bacterial expression system assessed as remaining unbound target protein level at 1000 nM by Kinomescan method relative to control
[19] = target: Angiopoietin-1 receptor (Homo sapiens) (UniProt Q02763); assay: Binding affinity to wild-type human partial length TIE2 (N804 to T1112 residues) expressed in bacterial expression system assessed as remaining unbound target protein level at 1000 nM by Kinomescan method relative to control
Angiopoietin-1 receptor (Homo sapiens), sequence (Q02763 whole entry, the tested form may be a part): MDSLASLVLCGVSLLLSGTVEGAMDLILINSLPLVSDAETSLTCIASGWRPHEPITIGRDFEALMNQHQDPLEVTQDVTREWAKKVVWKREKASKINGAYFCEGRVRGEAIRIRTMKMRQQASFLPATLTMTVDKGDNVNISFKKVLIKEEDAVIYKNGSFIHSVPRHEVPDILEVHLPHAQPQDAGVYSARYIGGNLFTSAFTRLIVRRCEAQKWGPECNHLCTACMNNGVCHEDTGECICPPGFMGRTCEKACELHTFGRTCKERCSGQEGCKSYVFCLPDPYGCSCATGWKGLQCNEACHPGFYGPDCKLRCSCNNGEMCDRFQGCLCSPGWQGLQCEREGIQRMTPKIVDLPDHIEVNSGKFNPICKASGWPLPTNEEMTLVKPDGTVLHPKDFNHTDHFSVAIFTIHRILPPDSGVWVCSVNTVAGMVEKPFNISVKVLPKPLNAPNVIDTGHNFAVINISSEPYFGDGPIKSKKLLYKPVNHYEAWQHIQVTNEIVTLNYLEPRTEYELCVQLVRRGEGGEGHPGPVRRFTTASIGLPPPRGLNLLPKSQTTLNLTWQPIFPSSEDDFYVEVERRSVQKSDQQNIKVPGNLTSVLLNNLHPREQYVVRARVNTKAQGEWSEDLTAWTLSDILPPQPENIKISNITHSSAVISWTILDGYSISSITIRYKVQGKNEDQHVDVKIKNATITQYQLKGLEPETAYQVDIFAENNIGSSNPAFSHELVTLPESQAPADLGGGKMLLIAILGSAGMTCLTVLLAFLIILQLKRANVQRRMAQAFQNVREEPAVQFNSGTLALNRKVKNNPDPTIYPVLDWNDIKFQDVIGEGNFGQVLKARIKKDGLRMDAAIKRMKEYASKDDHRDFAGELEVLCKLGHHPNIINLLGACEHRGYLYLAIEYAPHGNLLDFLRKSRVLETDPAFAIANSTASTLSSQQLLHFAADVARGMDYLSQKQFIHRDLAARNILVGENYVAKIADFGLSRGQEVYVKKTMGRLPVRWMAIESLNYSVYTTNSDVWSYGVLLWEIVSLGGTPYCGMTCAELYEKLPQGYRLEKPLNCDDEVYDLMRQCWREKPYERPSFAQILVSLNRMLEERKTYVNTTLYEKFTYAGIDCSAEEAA

[20] = Antiproliferative activity against Chinese hamster CHL cells after 72 hrs by Celltiter-Glo assay; details: Cricetulus griseus

COCCN[C@H]1CC[C@H](Nc2cc(-c3csc(NCC4(C#N)CCOCC4)n3)c(Cl)cn2)CC1
Activity (MV4-11): Dose-dependent effect | MRT inf [1]: 6.33 h | MRT inf [2]: 29.2 h | Activity [3]: 100% | Activity [4]: 100% | Activity [5]: 100% | Activity [6]: 81% | Activity [7]: 0.35% | Activity [8]: 97% | Activity [9]: 98% | Activity [10]: 97% | Activity [11]: 42% | Activity [12]: 100% | Activity [13]: 90% | Activity [14]: 88% | Activity [15]: 99% | Activity [16]: 100% | Activity [17]: 99% | Activity [18]: 96% | Activity [19]: 89% | GI50 [20]: 1200 nM
